# T cruzi inh: blocks replication of Trypanosoma cruzi | AID 1885 | inhibition, % (test concentration not listed) | T. cruzi beta-gal in NIH3T3, luminescence, 90 h | 300,000 compounds, 1.4% hits;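 active = mean inhibition across valid replicates above about 55%, limit read from the data; inconclusive = mean below that limit but half or more replicates reach it; inactive = mean below it, under half of replicates reach it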;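 note: signal also drops with host cell toxicity which is not excluded here; 0% = plate median of DMSO wells and 100% = zero luminescence signal; higher percent means less beta-gal luminescence so fewer parasites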
#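 System: Mouse NIH/3T3 fibroblasts infected with β-gal-expressing T. cruzi Tulahuen C4 | Quantity: NIH/3T3 cells, 5,000 per well | Reagent: 5000 reporter trypomastigotes per well | Dosing: Compound pinned at 50 nL/well, DMSO | Schedule: 3 h host attachment, then at least 90 h co-culture | Detection: GalScreen luminescence, 60 min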
# HSF1 activator: increases HSF-1 driven luciferase reporter signal | NIH3T3-HGL HSF-1 luciferase reporter, MG132, 8 h; 100% = twice DMSO control signal | AID 504408 | activation, % at 9 µM | 300,000 compounds, 1.7% hits;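 active = mean replicate activation of at least 50% with a set share of replicates each reaching 50%; inconclusive = only one of those two conditions met; inactive = mean below 50% and too few replicates reaching it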;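 note: 0% = median of the neutral control wells and 100% = twice that signal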
# Hsp70 act: transcriptional activators of Hsp70; HeLa Hsp70 promoter luciferase reporter, luminescence; scaled: vehicle 0, proteasome-inhibitor control 100%; activation, % at 10 µM; 200,000 compounds, 0.04% hits; AID 1203;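 active = activation above the mean across all tested compounds plus 3 SD, cutoff set per campaign, cut at about 5.5% in these data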;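 note: 100% = MG132 at 30 µM as the positive control and 0% = DMSO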
# HSF1 inh: HSF1 inhibition; NIH3T3-HGL HSE-luciferase, MG132-induced, luminescence 8 h; stronger effect = lower value; activity change, negative = inhibition, % at 7.5 µM (by protocol); 300,000 compounds, 0.77% hits;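 active = more than half of replicate wells show activity change below -50%, luminescence cut by over half; inconclusive = some wells, but at most half, below -50%; inactive = no replicate well below -50%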;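 note: luciferase reports HSF-1 transcriptional activity via heat shock element; 0% = median of DMSO wells and -100% = zero luminescence signal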
# Lmaj promast: Leishmania major promastigote growth inhibition; Leishmania major promastigotes, resazurin fluorescence viability; 200,000 compounds, 9% hits; inhibition, % at 10 µM; AID 1063; in the data active = inhibition above about 50%;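 note: promastigotes grown with compound for 44 hours at 28 °C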
# * marks the source's active call; other numbers are inactive results; ? = inconclusive; nt = not tested or not shown. Many of the other results were omitted from the sample, so hits are more common in it than they were.
SMILES,T cruzi inh,HSF1 activator,Hsp70 act,HSF1 inh,Lmaj promast
NNC(=O)C(=O)NCCCN1CCOCC1,4,9,0,1,-7
S=C(NCc1ccccc1)NC1CCSc2ccccc21 (stereo not given),-14,0,nt,3,nt
COc1ccc(-c2nc3cc([N+](=O)[O-])ccc3o2)cc1,-6,59*,0,37,0
COc1ccccc1-c1c(C)oc2c(CN3CCN(CCO)CC3)c(O)ccc2c1=O,-11,-8,0,-3,38
C=CCn1c(=O)c(C(=O)Nc2ccccc2C(=O)OCC)c(O)c2ccccc21,-7,13,0,-1,68*
Clc1ccc(OCCSc2ncccn2)c(Br)c1,7,?,0,41,1
Cn1ncc(Cl)c1C(=O)NCC1CCCO1 (stereo not given),-4,-3,nt,-4,nt
COc1ccc(CCN(C)Cc2c(O)ccc3cc(Br)ccc23)cc1OC,14,204*,nt,164,nt
Cc1ccc2c(C)nc(N/C(N)=N/S(=O)(=O)c3ccc([N+](=O)[O-])cc3)nc2c1,55*,7,0,-2,88*
O=c1[nH]cnc2scc(-c3ccc(-c4ccccc4)cc3)c12,-18,58*,1,14,-5
CCCn1c(C)cc(C(=O)COC(=O)CN=C2NS(=O)(=O)c3ccccc32)c1C,-6,-9,0,-1,55*
CCC(C)(C)NC(=O)CN(C(=O)CNS(=O)(=O)c1ccc(F)cc1)c1ccc2c(c1)OCCO2,1,3,nt,-5,nt
COc1ccc(CN(C)Cc2nc3scc(-c4ccccc4)c3c(=O)[nH]2)cc1OC,5,-10,0,-2,63*
CCCOC(=O)c1ccc(Oc2coc3c(CN(CC)CC)c(O)ccc3c2=O)cc1,8,10,0,1,-4
O=[N+]([O-])c1ccccc1S(=O)(=O)Oc1ccccc1/C=N/n1cnnc1,-17,2,0,-1,72*
CCOC(=O)C1(CCOc2ccccc2)CCN(Cc2ccc3nonc3c2)CC1,67*,-19,0,-4,92*
CCOc1ccccc1N(CC(=O)N1CCCC1)S(C)(=O)=O,-8,0,nt,-3,nt
CCOc1ccc(CCNC(=O)c2cc(=O)[nH]c3ccc(S(=O)(=O)N(CC)CC)cc23)cc1OCC,3,-9,nt,-10,nt
O=C(Nc1nnc(-c2ccc(Cl)cc2)o1)c1ccc(N2C(=O)CCC2=O)cc1,-14,-10,0,-1,66*
Cc1nnc(SCC(=O)Nc2ccccc2F)n1-c1ccc(F)cc1,2,-2,nt,1,nt
C=CCNCCOc1ccccc1-c1ccccc1,-9,3,0,-6,18
COc1ccc(/C=N/n2c(N)c(S(=O)(=O)c3cccs3)c3nc4ccccc4nc32)cc1OC,41,17,0,6,62*
Oc1ccc(Nc2nc3ccccc3nc2Nc2ccc(O)cc2)cc1,71*,-86,1,-86*,92*
CN1C2C=C3C(C#N)=C(N)C(C#N)(C#N)C(c4ccc(Br)cc4)C3C1CC2 (stereo not given),20,0,0,3,98*
O=C(CNC(=S)NC(=O)c1ccc(Cl)cc1)c1ccccc1,-7,-7,0,-2,88*
SMILES,T cruzi inh,HSF1 activator,Hsp70 act,HSF1 inh,Lmaj promast
CC1CCCN(C(=O)C2CCN(S(=O)(=O)c3ccc4c(c3)CC(C)N4C(=O)C3CC3)CC2)C1 (stereo not given),8,-75,nt,-68*,nt
CC1CN(CC(O)COc2ccc(C(=O)c3ccccc3)cc2)CC(C)O1 (stereo not given),2,-2,0,-3,79*
CCN(CC)CCn1c(=N)n(CCOc2ccccc2)c2ccccc21,69*,30,0,-1,93*
O=C(N/N=C\c1c(O)ccc2ccccc12)c1ccc(Cn2cccn2)o1,14,-8,0,5,98*
CCCCCCCCNc1ncnc2ccccc12,26,23,0,18,77*
CC(=O)c1ccc(OCCCC(=O)Nc2cccc(S(=O)(=O)N(C)C)c2)cc1,8,12,0,-3,58*
CCOC(=O)c1oc2cc(O)c(CC)cc2c(=O)c1-c1ccc2c(c1)OCCO2,2,12,0,3,25
O=C(CSc1nnc2ccccn12)N1CCc2ccccc21,-7,11,0,13,-7
N#C/C(=N\Nc1ccccc1)C(=N)N1CCCCC1,-2,40,0,22,90*
O=C(NC(=S)Nc1cc(C(F)(F)F)ccc1N1CCOCC1)c1sc2ccccc2c1Cl,-6,3,0,-14,7
N=C1/C(=C/c2cccn2CCOc2ccccc2)C(=O)N=C2SC=C(c3ccccc3)N12,20,0,0,5,59*
Nc1c(N2CCCC2)cc(Cl)c2nonc12,-30,7,0,11,86*
CCN1C(=O)c2cccc3c(S(=O)(=O)Nc4ccc(O)c(C(=O)O)c4)ccc1c23,-12,36,nt,5,nt
CCOC(=O)NNc1ccccc1,-9,1,nt,-3,nt
Cc1cc(C2(c3cc(C)c(NC(=O)CN4CCOCC4)c(C)c3)CCCCC2)cc(C)c1NC(=O)CN1CCOCC1,9,-66,0,-57*,-5
C/C(CC(=O)Nc1ccc(Cl)c(C(F)(F)F)c1)=N\NC(N)=S,19,12,0,14,97*
Clc1cccc(OCCCCCN2CCOCC2)c1,8,0,nt,1,nt
O=C(CS(=O)(=O)c1ccccc1)Nc1nnc(-c2cccs2)o1,24,8,nt,3,nt
Cc1nn(Cc2ccc(Cl)cc2Cl)c(Cl)c1/C=N/NC(=O)CNc1cccc(C(F)(F)F)c1,71*,nt,0,nt,5
COc1ccc(NC(=O)C2CC(=O)N=C(N)S2)cc1 (stereo not given),0,-9,-1,-3,-4
COc1ccc2c(Cl)c(C(=O)N/N=C/c3c(C)[nH]c4ccccc34)sc2c1,35,-42,0,-26,100*
CCc1nnc(NC(=O)c2nc(S(=O)(=O)Cc3ccc(C)cc3)ncc2Cl)s1,-1,-63,nt,-60*,nt
S=c1[nH]nc(-c2ccc3ccccc3n2)n1-c1ccc2ncccc2c1,0,0,0,-10,88*
CN1C(=S)SC2CS(=O)(=O)CC21 (stereo not given),-3,50,nt,8,nt
COc1ccc(CNC(=O)c2noc(C(C)C)c2[N+](=O)[O-])cc1,-1,-4,0,3,54*
Cc1c(-n2c(O)c(C3=c4ccccc4=NC3=O)sc2=O)c(=O)n(-c2ccccc2)n1C,0,30,0,3,1

# Source: PubChem (several laboratories)
